Calls of active or inactive are those of the source. No cut-off for these calls is given here.

The target in assay [1] is T1, Neuronal acetylcholine receptor; alpha4/beta2 (Rattus norvegicus, UniProt P09483+P12390). Put plainly: Inhibition of [3H](-)-nicotine binding to rat brain (minus cerebellum) Nicotinic acetylcholine receptor alpha4-beta2. Type of assay: tissue-based. In short, it runs like this: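 Rat brain homogenate with cerebellum removed, labelled with [3H](-)nicotine. IC50 taken from a plot of log concentration against percent displacement, then converted to Ki. At least triplicate.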

Assay [2] concerns the target T1, Neuronal acetylcholine receptor; alpha4/beta2. The experiment in a line: Inhibition of [3H]epibatidine binding to rat Nicotinic acetylcholine receptor alpha4-beta2. In kind it is protein-complex assay.
Assay [3] has as its target Neuronal acetylcholine receptor; alpha2/beta4 (Rattus norvegicus, UniProt P12389+P12392). The experiment in a line: Binding affinity for rat Nicotinic acetylcholine receptor alpha2-beta4. Type of assay: protein-complex assay. The method in brief: (§1)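 Binding run by the NIMH Psychoactive Drug Screening Program under standard protocols, using cloned rat receptor preparations.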

The subject of assay [4] is Mus musculus. The experiment in a line: Nicotine-like action of the compound tested in mouse in spontaneous activity assay at 15 mg/kg sc dose; NA = Not active. Type of assay: functional, organism-based. On the set-up: dose 15 mg/kg. The method in brief: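 Male ICR mice (20–25 g), at least six per dose, given compound or 0.9% saline sc. Placed in individual photocell activity cages 5 min after injection. Beam interruptions counted over the next 10 min.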

The target of assay [5] is Neuronal acetylcholine receptor; alpha2/beta2 (Rattus norvegicus, UniProt P12389+P12390). The experiment in a line: Binding affinity for rat Nicotinic acetylcholine receptor alpha2-beta2. In kind it is protein-complex assay. The method in brief:
as §1

The test system of assay [6] is Mus musculus. The experiment in a line: Percent of maximal possible antinociceptive effect at 15 mg/kg dose; failed to produce effect. In kind it is functional.
Assay [7] concerns the target Neuronal acetylcholine receptor; alpha3/beta4 (Rattus norvegicus, UniProt P04757+P12392). Put plainly: Binding affinity for rat Nicotinic acetylcholine receptor alpha3-beta4. In kind it is protein-complex assay. The method in brief: as §1
The target in assay [8] is Neuronal acetylcholine receptor; alpha4/beta4 (Rattus norvegicus, UniProt P09483+P12392). Put plainly: Binding affinity for rat Nicotinic acetylcholine receptor alpha4-beta4. Type of assay: protein-complex assay. In short, it runs like this: as §1
The target in assay [9] is Neuronal acetylcholine receptor; alpha3/beta2 (Rattus norvegicus, UniProt P04757+P12390). Put plainly: Binding affinity for rat Nicotinic acetylcholine receptor alpha3-beta2. Type of assay: protein-complex assay. In short, it runs like this:
as §1

Assay [10] relates to Mus musculus. Put plainly: Nicotine-like action of the compound tested in mouse in hypothermia assay at 15 mg/kg sc dose; NA = Not active. Type of assay: functional, organism-based. Further details: dose 15 mg/kg. The method in brief: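 Male ICR mice (20–25 g), at least six per dose, given compound or saline sc. Rectal temperature read by thermistor probe inserted 24 mm, just before and 30 min after injection.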

T1 sequence (P09483 whole entry): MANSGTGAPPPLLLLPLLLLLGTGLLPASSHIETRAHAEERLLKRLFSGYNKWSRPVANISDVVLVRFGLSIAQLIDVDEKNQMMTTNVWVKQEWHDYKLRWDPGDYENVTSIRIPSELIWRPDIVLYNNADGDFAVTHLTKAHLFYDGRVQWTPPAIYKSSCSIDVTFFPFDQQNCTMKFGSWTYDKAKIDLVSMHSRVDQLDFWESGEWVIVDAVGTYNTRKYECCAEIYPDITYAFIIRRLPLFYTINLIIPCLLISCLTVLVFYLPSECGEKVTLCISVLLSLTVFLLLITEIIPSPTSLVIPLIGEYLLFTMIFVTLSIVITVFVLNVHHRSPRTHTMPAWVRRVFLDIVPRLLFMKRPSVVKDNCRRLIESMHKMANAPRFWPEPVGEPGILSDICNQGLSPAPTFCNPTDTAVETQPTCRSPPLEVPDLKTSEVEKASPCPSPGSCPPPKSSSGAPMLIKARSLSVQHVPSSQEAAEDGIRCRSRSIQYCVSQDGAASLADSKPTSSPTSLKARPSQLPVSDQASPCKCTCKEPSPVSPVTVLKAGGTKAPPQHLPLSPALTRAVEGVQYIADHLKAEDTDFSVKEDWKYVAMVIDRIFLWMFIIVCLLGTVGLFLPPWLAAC
T1 sequence (P12390 whole entry): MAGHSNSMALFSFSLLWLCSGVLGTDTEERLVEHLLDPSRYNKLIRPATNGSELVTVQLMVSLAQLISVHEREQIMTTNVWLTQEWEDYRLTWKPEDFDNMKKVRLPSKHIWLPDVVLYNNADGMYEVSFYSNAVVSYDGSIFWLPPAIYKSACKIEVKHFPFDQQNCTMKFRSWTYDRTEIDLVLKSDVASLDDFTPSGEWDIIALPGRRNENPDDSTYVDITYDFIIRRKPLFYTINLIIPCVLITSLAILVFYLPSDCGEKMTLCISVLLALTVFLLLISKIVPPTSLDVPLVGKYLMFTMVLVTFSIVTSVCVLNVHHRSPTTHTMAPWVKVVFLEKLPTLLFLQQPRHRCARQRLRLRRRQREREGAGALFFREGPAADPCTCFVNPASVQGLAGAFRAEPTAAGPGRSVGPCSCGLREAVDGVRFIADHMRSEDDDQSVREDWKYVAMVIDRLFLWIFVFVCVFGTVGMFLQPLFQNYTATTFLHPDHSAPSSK
Sequence of Neuronal acetylcholine receptor; alpha2/beta4 (P12389 whole entry): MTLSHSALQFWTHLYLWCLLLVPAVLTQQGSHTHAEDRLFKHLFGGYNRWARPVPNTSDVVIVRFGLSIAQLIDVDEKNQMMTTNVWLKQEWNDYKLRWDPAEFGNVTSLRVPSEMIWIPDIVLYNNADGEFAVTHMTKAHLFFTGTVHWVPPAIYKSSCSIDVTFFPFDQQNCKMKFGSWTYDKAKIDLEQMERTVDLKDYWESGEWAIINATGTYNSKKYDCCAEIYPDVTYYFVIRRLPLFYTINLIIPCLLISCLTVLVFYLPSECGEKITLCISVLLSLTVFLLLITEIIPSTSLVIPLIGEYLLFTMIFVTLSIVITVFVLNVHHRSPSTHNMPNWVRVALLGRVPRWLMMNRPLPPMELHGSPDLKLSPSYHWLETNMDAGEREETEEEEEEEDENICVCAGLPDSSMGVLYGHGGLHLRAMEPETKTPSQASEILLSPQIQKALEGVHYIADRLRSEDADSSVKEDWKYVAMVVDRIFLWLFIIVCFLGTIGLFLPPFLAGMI
Sequence of Neuronal acetylcholine receptor; alpha2/beta4 (P12392 whole entry): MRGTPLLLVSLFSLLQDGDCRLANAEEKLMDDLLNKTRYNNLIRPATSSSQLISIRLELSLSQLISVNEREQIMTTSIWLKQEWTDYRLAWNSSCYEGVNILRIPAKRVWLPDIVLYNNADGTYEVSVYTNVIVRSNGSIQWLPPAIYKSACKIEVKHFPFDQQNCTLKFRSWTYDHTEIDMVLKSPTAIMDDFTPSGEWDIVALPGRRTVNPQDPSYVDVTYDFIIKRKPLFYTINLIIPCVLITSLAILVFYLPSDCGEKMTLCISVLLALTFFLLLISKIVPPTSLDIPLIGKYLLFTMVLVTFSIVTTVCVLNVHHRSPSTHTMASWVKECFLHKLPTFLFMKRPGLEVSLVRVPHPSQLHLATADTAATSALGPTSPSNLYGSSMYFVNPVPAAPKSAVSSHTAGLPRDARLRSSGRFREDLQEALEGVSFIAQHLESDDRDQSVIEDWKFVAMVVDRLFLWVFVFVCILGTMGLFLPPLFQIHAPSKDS
Sequence of Neuronal acetylcholine receptor; alpha2/beta2 (P12389 whole entry): as the sequence (P12389 whole entry) above
Sequence of Neuronal acetylcholine receptor; alpha2/beta2 (P12390 whole entry): as the sequence (P12390 whole entry) above
Sequence of Neuronal acetylcholine receptor; alpha4/beta4 (P09483 whole entry): as the sequence (P09483 whole entry) above
Sequence of Neuronal acetylcholine receptor; alpha4/beta4 (P12392 whole entry): as the sequence (P12392 whole entry) above
Sequence of Neuronal acetylcholine receptor; alpha3/beta2 (P04757 whole entry): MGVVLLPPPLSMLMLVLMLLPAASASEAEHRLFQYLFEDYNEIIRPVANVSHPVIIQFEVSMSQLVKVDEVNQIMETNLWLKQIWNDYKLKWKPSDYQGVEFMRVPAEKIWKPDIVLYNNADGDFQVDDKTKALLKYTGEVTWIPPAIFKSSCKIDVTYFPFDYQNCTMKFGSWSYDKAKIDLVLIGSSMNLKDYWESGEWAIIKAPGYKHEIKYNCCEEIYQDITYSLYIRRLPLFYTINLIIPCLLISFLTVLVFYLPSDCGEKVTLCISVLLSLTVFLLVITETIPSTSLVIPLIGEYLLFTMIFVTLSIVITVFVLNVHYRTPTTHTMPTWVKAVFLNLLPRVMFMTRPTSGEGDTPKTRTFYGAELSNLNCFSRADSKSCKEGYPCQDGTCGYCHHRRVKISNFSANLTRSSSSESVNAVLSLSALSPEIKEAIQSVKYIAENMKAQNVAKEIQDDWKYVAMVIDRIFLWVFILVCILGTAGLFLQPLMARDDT
Sequence of Neuronal acetylcholine receptor; alpha3/beta2 (P12390 whole entry): as the sequence (P12390 whole entry) above
Sequence of Neuronal acetylcholine receptor; alpha3/beta4 (P04757 whole entry): as the sequence (P04757 whole entry) above
Sequence of Neuronal acetylcholine receptor; alpha3/beta4 (P12392 whole entry): as the sequence (P12392 whole entry) above

As for `CN1CCCC1c1ccc(C(=O)O)nc1` (stereo not given), in assay [1], the Ki was > 10000 nM.
`CN1CCCC1c1ccc(CCCc2ccccc2)nc1` (single isomer, unassigned; (-)): the Ki in [1] was found to be 72 nM.
`CN1CCCC1c1ccc(CCc2ccc(Cl)cc2)nc1` (stereo not given) registered an inhibition constant Ki in assay [1] of 40 nM. Against the preceding compound, the Ki is about 1.8-fold lower.
On the same count and under the same terms, under `CCc1ccc(C2CCCN2C)cn1` (stereo not given) stands 5.6 nM; under `CN1CCCC1c1ccc(/C=C/c2ccccc2)nc1` (stereo not given), 350 nM; under `COc1ccc(CCc2ccc(C3CCCN3C)cn2)cc1` (stereo not given), 10 nM.
Consider `CN1CCCC1c1ccc(CCc2ccccc2)nc1` (stereo not given), for which the Ki was found to be 200 nM in assay [2]; 1200 nM in [3]; 15 nM in [1]; 490 nM in [5]; 4.6 µM in assay [7]; 400 nM in assay [8]. For the same compound, in assay [9], the Ki was determined as 2000 nM. Moreover, the result with Mus musculus [4] and in the assay with Mus musculus [10] was inactive. In the assay with Mus musculus [6], this compound gave an MPE of 2%.
In turn, `CN1CCCC1c1ccc(CC(O)c2ccccc2)nc1` (stereo not given) displayed a Ki in [1] of 275 nM.
In the case of `CN1CCCC1c1ccc(CCCc2ccccc2)nc1` (single isomer, unassigned; (+)), the inhibition constant Ki in [1] was > 10000 nM.
The same measure, in the same setting: under `CCCc1ccc(C2CCCN2C)cn1` (stereo not given) stands 17 nM.
Still for that read-out and setting: under `CCN(C)CCc1ccc(CCc2ccccc2)nc1` stands > 10000 nM.
